Experimental data collected from several papers.
Lines come from different studies, so protocols differ.
Effect on: DPPH scavenging

Compound	method	concentration	inhibition [%]
CC1(C)CC[C@]2(C(=O)O)CC[C@]3(C)C(=CC[C@@H]4[C@@]5(C)CC[C@H](O)C(C)(C)[C@@H]5CC[C@]43C)[C@@H]2C1	–	100 µg/mL	95.6
Cc1cc(NS(=O)(=O)c2ccc(N=NN(O)c3ccccc3)cc2)no1	absorbance	240 µg/mL	33.7
COc1cc(C=Cc2cc(-c3ccc(N(C)C)cc3)nc(O)n2)ccc1O	–	25 µg/mL	46.6
Cc1ccc(C(C)C)cc1NC(=O)COC(=O)c1cccc(O)c1	–	100 µg/mL	25.2
COc1cc(C=CC(=O)CC(c2ccc(N(C)C)cc2)n2ccnc2)ccc1O (stereo not drawn)	–	100 µg/mL	73.5
Cc1cccc(N(O)N=Nc2ccc(S(=O)(=O)Nc3cc(C)on3)cc2)c1	absorbance	300 µg/mL	37.1
O=C1O[C@H]([C@@H](O)CO)C(O)=C1O	–	25 µg/mL	57.2
Cc1ccc(N(O)N=Nc2ccc(S(=O)(=O)Nc3cc(C)on3)cc2)cc1	absorbance	240 µg/mL	29.7
O=C1O[C@H]([C@@H](O)CO)C(O)=C1O	absorbance	120 µM	59
Cc1ccc(C(C)C)cc1NC(=O)COC(=O)/C=C/c1ccc(O)cc1	–	100 µg/mL	8.51
Cc1ccc(N(O)N=Nc2ccc(S(=O)(=O)Nc3onc(C)c3C)cc2)cc1	absorbance	300 µg/mL	32.6
COc1cc(C=Cc2cc(-c3ccccc3)nc(O)n2)ccc1O	–	100 µg/mL	73.6
Cc1ccc(C(C)C)cc1NC(=O)COC(=O)c1ccc(O)c(O)c1	–	100 µg/mL	91.8
Oc1ccc(Br)cc1C=NCCN1CCOCC1	absorbance	160 µM	36.5
CCN(O)N=Nc1ccc(S(=O)(=O)Nc2onc(C)c2C)cc1	absorbance	180 µg/mL	22.5
Cc1ccc(C(C)C)cc1NC(=O)COC(=O)c1cc(O)cc(O)c1	–	100 µg/mL	7.12
CCN(O)N=Nc1ccc(S(=O)(=O)Nc2nccs2)cc1	absorbance	240 µg/mL	25.2
COc1cc(C=CC(=O)CC(c2ccc([N+](=O)[O-])cc2)n2ccnc2)ccc1O (stereo not drawn)	–	25 µg/mL	50.7
